Reference: ChEMBL document CHEMBL1130197, “Preparation, characterization, DNA binding, and in vitro cytotoxicity of the enantiomers of the platinum(II) complexes N-methyl-, N-ethyl- and N,N-dimethyl-(R)- and -(S)-3-aminohexahydroazepinedichloroplatinum(II)” (1997)

Tests used:
Assay type in all cases: functional
[1] = Concentration to inhibit growth of PC9-cisR cell lines; conditions: Homo sapiens; PC-9
Summary of the method: (§1)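 Human tumor lines grown as monolayers in RPMI 1640 with 10% FCS plus penicillin/streptomycin, at 37 °C under 7.5% CO₂, 5% O₂, 85% N₂. Cells were seeded at 5000 per well and left 24 h, then exposed for 96 h at 37 °C to complexes (saline-dissolved, final 0–200 μM). Viability was read by MTT (570 nm) or SRB (570 nm) against untreated controls, with 4 or 6 replicates. IC50 was taken from dose–response curves.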

PC-9 = assay: Concentration to inhibit growth of PC9 cell lines; conditions: Homo sapiens; summary of the method: as §1
BL13/0 = assay: Concentration to inhibit growth of BL13/0 cell lines; conditions: Homo sapiens; summary of the method: as §1
DU-145 = assay: Concentration to inhibit growth of DU145 cell lines; conditions: Homo sapiens; summary of the method: as §1

Row | Substance | Mean IC50 (PC-9) [µM] | Mean IC50 (DU-145) [µM] | Mean IC50 [1] [µM] | Mean IC50 (BL13/0) [µM]
1 | 8,8-Platinumdichloro-7-methyl-(6S)-1,7-diazoniabicyclo[4.2.1]nonane | 13.7 | 10.1 | 38.3 | 11.7
2 | 8,8-platinumdichloro-(6R)-1,7-diazoniabicyclo[4.2.1]nonane | 5.9 | 2.9 | 16 | 1.3
3 | CISPLATIN | 1.4 | 1.8 | 11.7 | 1.9

Continued, in another order:

Row | Mean IC50 (PC-9) [µM] | Mean IC50 (DU-145) [µM] | Substance | Mean IC50 [1] [µM] | Mean IC50 (BL13/0) [µM]
4 | 31 | 21.3 | 8,8-Platinum dichloro-7-ethyl-(6S)-1,7-diazoniabicyclo[4.2.1]nonane | 79.7 | 19
5 | 13.5 | 7.3 | 8,8-Platinumdichloro-7,7-dimethyl-(6R)-1,7-diazoniabicyclo[4.2.1]nonane | 29.3 | 7.7
6 | 11.8 | 11.5 | 8,8-Platinumdichloro-7,7-dimethyl-(6S)-1,7-diazoniabicyclo[4.2.1]nonane | 28.7 | 10.2
7 | 20 | 9.5 | 8,8-Platinumdichloro-7-ethyl-(6R)-1,7-diazoniabicyclo[4.2.1]nonane | 44 | 7.4
